Reference: ChEMBL document CHEMBL4689842, “EUbOPEN Chemogenomics Library wave 1” (2021)

Test system: Fibroblast
Test: Multiplex assay against human fibroblast
Format: toxicity, cell-based
Outline: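 With compound added, live cells were imaged on a CQ1 microscope at 37°C and 5% CO2; staining with Hoechst33342, BioTracker Green Microtubule Cytoskeleton Dye, MitoTracker Red and Annexin V Alexa Fluor 680 had been done at seeding. The CellPathfinder machine-learning gating scheme split cells into Hoechst high-intensity objects or normal cells, normal cells into healthy, pyknosed or fragmented nuclei, and pyknosed cells into mitotic or apoptotic. The tubulin, mitochondrial-mass and membrane-permeability phenotypes are per cents of healthy-nucleus cells.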

[1] = 12 h, 1 µM, compound concentration 1 uM, replicate 1
[2] = 12 h, 1 µM, compound concentration 1 uM, replicate 2
[3] = 12 h, 10 µM, compound concentration 10 uM, replicate 1
[4] = 12 h, 10 µM, compound concentration 10 uM, replicate 2
[5] = 24 h, 1 µM, compound concentration 1 uM, replicate 1
[6] = 24 h, 1 µM, compound concentration 1 uM, replicate 2
[7] = 24 h, 10 µM, compound concentration 10 uM, replicate 1
[8] = 24 h, 10 µM, compound concentration 10 uM, replicate 2
[9] = 48 h, 1 µM, compound concentration 1 uM, replicate 1
[10] = 48 h, 1 µM, compound concentration 1 uM, replicate 2
[11] = 48 h, 10 µM, compound concentration 10 uM, replicate 1
[12] = 48 h, 10 µM, compound concentration 10 uM, replicate 2

## OC1(c2ccc(Cl)cc2)CCN(Cc2c[nH]c3ccccc23)CC1
[1]
  Population Apoptotic (%): 58%
  Population Fragmented Nuclei (%): 26%
  Population Healthy Nuclei (%): 41%
  Population Hoechst High Intensity Objects (%): 11%
  Population Membrane Permeable-Phenotype (%): 22%
  Population Mitochondria Different-Phenotype (%): 6%
  Population Mitotic Cells (%): 41%
  Population Normal (%): 88%
  Population Pyknosed Nuclei (%): 32%
  Population Tubulin-Different-Phenotype (%): 33%
  Total Cell Count: 169
[2]
  Population Apoptotic (%): 0%
  Population Fragmented Nuclei (%): 13%
  Population Healthy Nuclei (%): 77%
  Population Hoechst High Intensity Objects (%): 10%
  Population Membrane Permeable-Phenotype (%): 3%
  Population Mitochondria Different-Phenotype (%): 13%
  Population Mitotic Cells (%): 100%
  Population Normal (%): 89%
  Population Pyknosed Nuclei (%): 9%
  Population Tubulin-Different-Phenotype (%): 9%
  Total Cell Count: 78
[3]
  Population Apoptotic (%): 63%
  Population Fragmented Nuclei (%): 37%
  Population Healthy Nuclei (%): 38%
  Population Hoechst High Intensity Objects (%): 30%
  Population Membrane Permeable-Phenotype (%): 13%
  Population Mitochondria Different-Phenotype (%): 34%
  Population Mitotic Cells (%): 36%
  Population Normal (%): 69%
  Population Pyknosed Nuclei (%): 23%
  Population Tubulin-Different-Phenotype (%): 90%
  Total Cell Count: 246
[4]
  Population Apoptotic (%): 42%
  Population Fragmented Nuclei (%): 13%
  Population Hoechst High Intensity Objects (%): 3%
  Population Membrane Permeable-Phenotype (%): 4%
  Population Mitochondria Different-Phenotype (%): 95%
  Population Mitotic Cells (%): 57%
  Population Normal (%): 96%
  Population Pyknosed Nuclei (%): 47%
  Population Tubulin-Different-Phenotype (%): 60%
  Total Cell Count: 74
[5]
  Population Apoptotic (%): 52%
  Population Fragmented Nuclei (%): 29%
  Population Healthy Nuclei (%): 47%
  Population Hoechst High Intensity Objects (%): 14%
  Population Membrane Permeable-Phenotype (%): 25%
  Population Mitochondria Different-Phenotype (%): 10%
  Population Mitotic Cells (%): 47%
  Population Normal (%): 85%
  Population Pyknosed Nuclei (%): 22%
  Population Tubulin-Different-Phenotype (%): 42%
  Total Cell Count: 174
[6]
  Population Apoptotic (%): 20%
  Population Fragmented Nuclei (%): 5%
  Population Healthy Nuclei (%): 88%
  Population Hoechst High Intensity Objects (%): 8%
  Population Membrane Permeable-Phenotype (%): 4%
  Population Mitochondria Different-Phenotype (%): 13%
  Population Mitotic Cells (%): 80%
  Population Normal (%): 91%
  Population Pyknosed Nuclei (%): 6%
  Population Tubulin-Different-Phenotype (%): 8%
  Total Cell Count: 77
[7]
  Population Apoptotic (%): 64%
  Population Fragmented Nuclei (%): 24%
  Population Healthy Nuclei (%): 50%
  Population Hoechst High Intensity Objects (%): 43%
  Population Membrane Permeable-Phenotype (%): 20%
  Population Mitochondria Different-Phenotype (%): 51%
  Population Mitotic Cells (%): 35%
  Population Normal (%): 56%
  Population Pyknosed Nuclei (%): 24%
  Population Tubulin-Different-Phenotype (%): 75%
  Total Cell Count: 224
[8]
  Population Apoptotic (%): 66%
  Population Fragmented Nuclei (%): 21%
  Population Healthy Nuclei (%): 27%
  Population Hoechst High Intensity Objects (%): 5%
  Population Membrane Permeable-Phenotype (%): 5%
  Population Mitochondria Different-Phenotype (%): 94%
  Population Mitotic Cells (%): 33%
  Population Normal (%): 94%
  Population Pyknosed Nuclei (%): 51%
  Population Tubulin-Different-Phenotype (%): 52%
  Total Cell Count: 85
[9]
  Population Apoptotic (%): 82%
  Population Fragmented Nuclei (%): 33%
  Population Healthy Nuclei (%): 26%
  Population Hoechst High Intensity Objects (%): 0%
  Population Membrane Permeable-Phenotype (%): 54%
  Population Mitochondria Different-Phenotype (%): 0%
  Population Mitotic Cells (%): 17%
  Population Normal (%): 100%
  Population Pyknosed Nuclei (%): 40%
  Population Tubulin-Different-Phenotype (%): 90%
  Total Cell Count: 42
[10]
  Population Apoptotic (%): 50%
  Population Fragmented Nuclei (%): 43%
  Population Healthy Nuclei (%): 54%
  Population Hoechst High Intensity Objects (%): 14%
  Population Membrane Permeable-Phenotype (%): 5%
  Population Mitochondria Different-Phenotype (%): 1%
  Population Mitotic Cells (%): 50%
  Population Normal (%): 85%
  Population Pyknosed Nuclei (%): 1%
  Population Tubulin-Different-Phenotype (%): 46%
  Total Cell Count: 119
[11]
  Population Fragmented Nuclei (%): 36%
  Population Healthy Nuclei (%): 26%
  Population Hoechst High Intensity Objects (%): 40%
  Population Membrane Permeable-Phenotype (%): 16%
  Population Mitochondria Different-Phenotype (%): 56%
  Population Normal (%): 59%
  Population Pyknosed Nuclei (%): 37%
  Population Tubulin-Different-Phenotype (%): 70%
  Total Cell Count: 191
[12]
  Population Apoptotic (%): 90%
  Population Fragmented Nuclei (%): 39%
  Population Healthy Nuclei (%): 24%
  Population Hoechst High Intensity Objects (%): 30%
  Population Membrane Permeable-Phenotype (%): 17%
  Population Mitochondria Different-Phenotype (%): 47%
  Population Mitotic Cells (%): 9%
  Population Normal (%): 69%
  Population Pyknosed Nuclei (%): 35%
  Population Tubulin-Different-Phenotype (%): 52%
  Total Cell Count: 133
